This sample holds only a part of the variants without activity.
B1: tRNA (parent)
chain: GUUCCGUUGGCGUAAUGGUAACGCGUCUCCCUCCUAAGGAGAAGACUGCGGGUUCGAGUCCCGUACGGAACG

Variants of: B1
Assay: yeast fitness relative to wild type (ratio to wild type); higher = fitter; tRNA-Arg(CCU), competitive growth, 37 C, YPD
Method in brief: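 Variants of the tRNA-Arg(CCU) gene, chemically synthesised with a 3% per-site mutation rate at 69 sites, were placed at the native genomic locus in Saccharomyces cerevisiae. The pooled strains were competed in YPD at 37°C for 24 hours in six parallel replicates. Gene amplicons from the start population and from each end population were read by 100-nucleotide paired-end sequencing. Darwinian fitness relative to wild type came from changes in genotype frequencies; genotypes needed ≥ 100 starting reads, and estimates < 0.5 were set to 0.5.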

Variant | yeast fitness
G25C G52A | 0.748
U26C C33G A42C C49G G58C C62G | 0.616
U26A U64A | 0.788
U26A C34G G56A | 0.565
U26A U54A | 0.589
U26C U28C C46G C62G G67U | ≤ 0.5
U26A G44C C55U G67U | 0.759
U26A U64G A65U A69C | ≤ 0.5
G25C G50C G56A G58A | ≤ 0.5
U26G G63A | 0.919
U26A G39A | 0.87
C27A C34G A43U A57C | ≤ 0.5
U26G C55G | 0.636
U26C C30U | 0.67
U26C C33U A40U | ≤ 0.5
U26G G39C A45G A57C C61G | 0.592
U26A C27U A65G | 1
U26A A40C C66A | ≤ 0.5
U26A C49G G56U | ≤ 0.5
U26C G39A U59A C60G C62U | ≤ 0.5
U26G A37G G51C | 0.801

Variant | yeast fitness
U26C A42C | 0.828
U26C A42U | 1.01
U26C C31U C49G | 0.622
U26A C30A C34A G48C | 0.583
U26C C30G C34A C62U | ≤ 0.5
G25C G48A G63A A69G | ≤ 0.5
U26C C61G C62G | ≤ 0.5
U26C C27G A40C | ≤ 0.5
C27A C34A | 0.68
U26A G67A | 0.905
C27A A37C C55G | ≤ 0.5
G25C U53C A65C | 0.697
G25U A36U G56C A65C C66U | ≤ 0.5
C27A A42C C46U C62U | 0.563
G25U C29G A42C C66U G67A | ≤ 0.5
C27A A43C C66U | 0.709
C27A A43U U64C | 0.628
U26A G52U C55A | 0.616
U26C C31G | 0.875
U26C C31U | 1.07
U26C C60A | 0.572

Variant | yeast fitness
C27A C30G G41C | ≤ 0.5
U26C G48C | 0.86
U26A A70G | 0.924
U26C A40G C49U | 0.502
G25C U32G | 0.655
G25C U32C | 0.948
U26A C30G A37C U59A | ≤ 0.5
C27A C34G A42G G50A | ≤ 0.5
U26A G63A G68C A69G | ≤ 0.5
U26G A36U | 0.714
U26G U47C G51A | 0.559
U26C C27G A40C C66U | ≤ 0.5
U26G G51A | 0.598
U26A A43U A65U | 0.618
G25C U54G | 0.581
U26A C31A A42G C55G | ≤ 0.5
U26A G41C C46U | 0.797
C27A A45G G48C | ≤ 0.5
U26A U47A C61A | ≤ 0.5
U26G C29A A42C | 0.586
U26A C33U U53C | 0.54

Variant | yeast fitness
U26C A40G | 1.03
U26A U28C C30G | ≤ 0.5
C27A A45U C60G G63A A65U C66U | ≤ 0.5
U26G C49U | 0.974
U26G C61U G67A | ≤ 0.5
C27A A45U | 0.839
U26G C31G A40C C49U C66A | 0.587
C27A C34G A40G | 0.666
C27A A36G A37G A70U | ≤ 0.5
C27A A37G G39C C55U A65C | ≤ 0.5
U26C C33U U53A C66A | ≤ 0.5
U26G U64C | 0.878
U26A A40C U54A | ≤ 0.5
U26C C49G C55U | ≤ 0.5
C27A A69U | 0.846
U26C C27G C60G C62U | 0.624
U26C G41C | 0.947
U26G U47A | 0.811
G25C U26G C46G C62G | ≤ 0.5
U26G C27U C49U C66U | 0.577

— the RNAGym collection of RNA variant scans (doi:10.1126/science.aae0568)
